Source: ChEMBL document CHEMBL3872255, “Design, synthesis and analgesic/anti-inflammatory evaluation of novel diarylthiazole and diarylimidazole derivatives towards selective COX-1 inhibitors with better gastric profile” (Bioorg Med Chem, 2017)
pIC50: −log10 of the molar value. The source made the active and inactive calls. The calls are words filed in the database; no cut-off is given here.

Experiments:
Rattus norvegicus [1] = assay: Anti-inflammatory activity against carrageenan-induced paw edema in albino rat assessed as paw thickness at 100 mg/kg, po pretreated for 1 hr followed by carrageenan challenge measured at 7 hrs post carrageenan challenge (reference value: 0.464 +/- 0.023 mm); assay type: functional
Rattus norvegicus [2] = assay: Anti-inflammatory activity against carrageenan-induced paw edema in albino rat assessed as paw thickness at 100 mg/kg, po pretreated for 1 hr followed by carrageenan challenge measured at 1 hr post carrageenan challenge (reference value: 0.394 +/- 0.220 mm); assay type: functional
Mus musculus [3] = species on record: Mus musculus; assay: Analgesic activity in mouse assessed as decrease in number of acetic acid-induced writhing pretreated for 1 hr followed by acetic acid challenge measured between 5 to 20 mins after acetic acid injection; assay type: functional
Outline: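 Groups of five mice received test compound; 1 h later, 0.6% acetic acid (0.01 ml/g) was injected intraperitoneally. Writhes were counted for 15 min, from minute 5 to 20 after injection. Activity was taken as the reduction in writhing count. Diclofenac 6 mg/kg was the reference. Data are mean ± S.D., N=5, analysed by one-way ANOVA with Dunnett test.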

Rattus norvegicus [4] = assay: Anti-inflammatory activity against carrageenan-induced paw edema in albino rat assessed as paw thickness at 100 mg/kg, po pretreated for 1 hr followed by carrageenan challenge measured at 3 hrs post carrageenan challenge (reference value: 0.401 +/- 0.019 mm); assay type: functional
[5] = molecular target: T1, Prostaglandin G/H synthase 1 (Ovis aries, UniProt P05979); assay: Inhibition of ovine COX-1 assessed as reduction in oxidation of TMPD using arachidonic acid as substrate preincubated for 5 mins followed by substrate and TMPD addition measured after 5 mins by colorimetric assay
T1 sequence (P05979 whole entry): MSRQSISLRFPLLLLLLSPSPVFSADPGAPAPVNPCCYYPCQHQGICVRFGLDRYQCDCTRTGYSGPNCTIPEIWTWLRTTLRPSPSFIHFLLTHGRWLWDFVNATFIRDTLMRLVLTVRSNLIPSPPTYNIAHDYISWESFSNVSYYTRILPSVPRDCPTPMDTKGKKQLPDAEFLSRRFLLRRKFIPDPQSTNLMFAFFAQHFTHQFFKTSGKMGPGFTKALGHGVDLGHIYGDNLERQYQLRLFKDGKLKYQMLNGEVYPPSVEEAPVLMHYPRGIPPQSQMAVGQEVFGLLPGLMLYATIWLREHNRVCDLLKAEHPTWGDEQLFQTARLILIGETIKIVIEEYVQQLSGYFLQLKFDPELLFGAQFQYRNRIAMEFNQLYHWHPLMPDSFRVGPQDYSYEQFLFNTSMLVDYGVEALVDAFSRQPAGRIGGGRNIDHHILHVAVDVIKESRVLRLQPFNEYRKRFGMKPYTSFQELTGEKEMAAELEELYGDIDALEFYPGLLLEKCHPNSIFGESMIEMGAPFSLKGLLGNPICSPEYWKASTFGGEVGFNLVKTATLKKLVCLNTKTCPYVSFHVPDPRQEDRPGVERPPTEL

Rattus norvegicus [6] = assay: Anti-inflammatory activity against carrageenan-induced paw edema in albino rat assessed as inhibition of paw edema at 100 mg/kg, po pretreated for 1 hr followed by carrageenan challenge measured after 1 to 7 hrs relative to control; assay type: functional
[7] = Ulcerogenic effect in albino rat assessed as ulcer index […], po administered 2 to 3 days; assay type: toxicity, organism-based; conditions: in vivo
Outline: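 Rats were fasted 2 h, fed 2 h, then fasted 20 h, with further doses on days 2 and 3. Stomachs were rinsed in 0.9% saline and lesions scored 0-4. Ulcer index = %incidence/10 + average severity + average ulcer number.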

Mus musculus [8] = species on record: Mus musculus; assay: Analgesic activity in mouse assessed as number of acetic acid-induced writhing pretreated for 1 hr followed by acetic acid challenge measured between 5 to 20 mins after acetic acid injection; assay type: functional
Outline: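 Groups of five mice. Test compound given 1 h before i.p. injection of 0.6% acetic acid, 0.01 ml/g. Writhing movements counted for 15 min, from the 5th to the 20th min after injection. Diclofenac 6 mg/kg served as reference. Activity is taken as the reduction in number of writhings; mean ± S.D., N=5.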

Rattus norvegicus [9] = assay: Anti-inflammatory activity against carrageenan-induced paw edema in albino rat assessed as inhibition of paw edema at 60 mg/kg, po pretreated for 1 hr followed by carrageenan challenge measured after 1 to 7 hrs relative to control; assay type: functional
Rattus norvegicus [10] = assay: Anti-inflammatory activity against carrageenan-induced paw edema in albino rat assessed as paw thickness at 60 mg/kg, po pretreated for 1 hr followed by carrageenan challenge measured at 1 hr post carrageenan challenge (reference value: 0.394 +/- 0.220 mm); assay type: functional
Rattus norvegicus [11] = assay: Anti-inflammatory activity against carrageenan-induced paw edema in albino rat assessed as paw thickness at 60 mg/kg, po pretreated for 1 hr followed by carrageenan challenge measured at 3 hrs post carrageenan challenge (reference value: 0.401 +/- 0.019 mm); assay type: functional
Rattus norvegicus [12] = assay: Anti-inflammatory activity against carrageenan-induced paw edema in albino rat assessed as paw thickness at 60 mg/kg, po pretreated for 1 hr followed by carrageenan challenge measured at 7 hrs post carrageenan challenge (reference value: 0.464 +/- 0.023 mm); assay type: functional

| SMILES | Activity (Rattus norvegicus [1]) [mm] | Activity (Rattus norvegicus [2]) [mm] | Activity (Mus musculus [3]) | Activity (Rattus norvegicus [4]) [mm] | pIC50 [5] | inhibition in vivo at 100 mg/kg (Rattus norvegicus [6]) [%] | UI [7] | Activity (Mus musculus [8]) | inhibition in vivo at 60 mg/kg (Rattus norvegicus [9]) [%] | Activity (Rattus norvegicus [10]) [mm] | Activity (Rattus norvegicus [11]) [mm] | Activity (Rattus norvegicus [12]) [mm] |
| --- | --- | --- | --- | --- | --- | --- | --- | --- | --- | --- | --- | --- |
| COc1ccc(-c2nc(NCC(=O)N3CCOCC3)sc2-c2ccc(OC)cc2)cc1 | 0.213 | 0.17 | Active | 0.19 | 5.40 | 54.5 |  |  |  |  |  |  |
| O=C(CNc1nc(-c2ccccc2)c(-c2ccccc2)s1)N1CCOCC1 | 0.192 | 0.148 | Active | 0.167 | 5.24 | 59.8 |  |  |  |  |  |  |
| COc1ccc(-c2nc(NCC(=O)O)sc2-c2ccc(OC)cc2)cc1 | 0.251 | 0.165 |  | 0.213 | 6.49 |  | 8.5 | 10.67 - 14.4 |  |  |  |  |
| COc1ccc(-c2ncn(CC(=O)O)c2-c2ccc(OC)cc2)cc1 | 0.215 | 0.149 |  | 0.18 | 6.27 | 57 | 9.75 | 10.67 - 14.4 |  |  |  |  |
| O=C(O)CNc1nc(-c2ccccc2)c(-c2ccccc2)s1 | 0.231 | 0.166 |  | 0.185 | 6.38 | 54 | 9.39 |  |  |  |  |  |
| COc1ccc2c(c1)c(CC(=O)O)c(C)n2C(=O)c1ccc(Cl)cc1 [INDOMETHACIN] |  |  |  |  |  |  | 19.5 |  |  |  |  |  |
| O=C(O)Cn1cnc(-c2ccccc2)c1-c1ccccc1 | 0.235 | 0.161 |  | 0.189 | 6.17 | 53.8 | 13.3 | 10.67 - 14.4 |  |  |  |  |
| O=C(Cn1cnc(-c2ccccc2)c1-c1ccccc1)N1CCCCC1 |  |  |  |  | 5.07 |  |  |  |  |  |  |  |
| O=C(Cn1cnc(-c2ccccc2)c1-c1ccccc1)N1CCOCC1 | 0.218 | 0.166 | Active | 0.186 | 5.20 | 54.5 |  |  |  |  |  |  |
| COc1ccc(-c2ncn(CC(=O)N3CCCCC3)c2-c2ccc(OC)cc2)cc1 |  |  |  |  | 5.13 |  |  |  |  |  |  |  |
| COc1ccc(-c2nc(NCC(=O)N3CCCCC3)sc2-c2ccc(OC)cc2)cc1 |  |  |  |  | 5.22 |  |  |  |  |  |  |  |
| CN1CCN(C(=O)Cn2cnc(-c3ccccc3)c2-c2ccccc2)CC1 | 0.182 | 0.147 | Active | 0.168 | 5.38 | 60.5 |  |  |  |  |  |  |
| COc1ccc(-c2ncn(CC(=O)N3CCOCC3)c2-c2ccc(OC)cc2)cc1 | 0.19 | 0.146 | Active | 0.159 | 5.29 | 60.8 |  |  |  |  |  |  |
| O=C(O)Cc1ccccc1Nc1c(Cl)cccc1Cl [DICLOFENAC] |  |  |  |  |  |  |  | 24 | 84.5 | 0.09 | 0.06 | 0.04 |
| O=C(CNc1nc(-c2ccccc2)c(-c2ccccc2)s1)N1CCCCC1 |  |  |  |  | 5.10 |  |  |  |  |  |  |  |
| COc1ccc(-c2nc(NCC(=O)N3CCN(C)CC3)sc2-c2ccc(OC)cc2)cc1 | 0.172 | 0.144 | Active | 0.163 | 5.57 | 61.9 |  |  |  |  |  |  |
| COc1ccc(-c2ncn(CC(=O)N3CCN(C)CC3)c2-c2ccc(OC)cc2)cc1 | 0.152 | 0.17 | Active | 0.191 | 5.51 | 58.8 |  |  |  |  |  |  |
| CN1CCN(C(=O)CNc2nc(-c3ccccc3)c(-c3ccccc3)s2)CC1 | 0.205 | 0.173 | Active | 0.197 | 5.52 | 54.3 |  |  |  |  |  |  |
